Source: PubChem (several laboratories)
Only a selection was taken, and hits are over-represented in it overall.
CHOP UPR activ: activators of apoptotic CHOP UPR arm, primary screen, cell-based, CHO-CHOP luciferase reporter, luminescence, uHTS | AID 449763, 2010 | 330,000 compounds, 0.34% hits | UPR activation; percent of tunicamycin response over DMSO baseline | activation, % at 10 µM;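 active means at 10 µM dose, activation of 40% or more, normalized to positive control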;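 further: 100% = tunicamycin at 10 µg/mL and 0% = DMSO alone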
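Assay system: CHO cells with stable CHOP pathway luciferase reporter; Buffer or medium: F12 plus 10% serum; Times: 16-18 h cell attachment, then 6 h compound exposure, 37 °C; Signal: luciferase luminescence; Read-out basis: percent activation relative to tunicamycin control; Control set: tunicamycin high control, DMSO low control.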
Jurkat NFkB inh: inhibitors of induced NF-kB luciferase reporter, primary screen, TCR NF-kB activation inhibitor project, cell-based, luminescence, uHTS; AID 435003, 2010; Jurkat, PMA/ionomycin-induced NF-kB luciferase reporter; inhibition, % at 4 µM; 330,000 compounds, 0.53% hits; in the data active means inhibition above about 50%
UPR XBP1 act: activators of adaptive XBP1 UPR arm, primary screen, cell-based, CHO-XBP1 luciferase reporter, luminescence, uHTS; IRE1-XBP1 UPR activation; percent of tunicamycin response, DMSO as zero; activation, % at 20 µM; 330,000 compounds, 0.33% hits;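 active means versus positive control, 20 µM dose yields 30% or more activation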;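 further: 100% = tunicamycin at 10 µg/mL and 0% = DMSO only wells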
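Material: CHO cell line with stable XBP1 luciferase reporter; buffer or medium: F12 medium containing 10% fetal bovine serum; compound: single point, 20 µM final compound, 1% DMSO; incubation: 6 h treatment, 37 °C; measured by: glow luminescence from Steady-Glo reagent; evaluation: activation, % of tunicamycin; control set: tunicamycin high, DMSO low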
CHOP inh: inhibitors of CHOP promoter induction, primary screen, cell-based, unfolded protein response, luciferase reporter; CHO-K1 CHOP-promoter luciferase, tunicamycin-induced, 15-18 h; 220,000 compounds, 3.8% hits; inhibition, % at 10 µM;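 active means compounds that reduced the stress-induced luciferase reporter signal by more than about 70% of percent inhibition, limit read from the data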;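 further: 0% = tunicamycin plus vehicle and 100% = wells without tunicamycin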
697 NFkB inh: inhibitors of PMA/ionomycin-induced NF-kB reporter, 697 cells, primary screen, B-cell NF-kB inhibitor project, cell-based, luminescence, uHTS; 697 B-cell NF-kB luciferase reporter, 16 h; inhibition, % at 4 µM; 330,000 compounds, 0.33% hits; AID 435022, 2010; in the data active means inhibition above about 35%
Jurkat NFkB conf: PMA/ionomycin-induced NF-kB reporter inhibitors, Jurkat retest, confirmation, T-cell NF-kB inhibitor project, cell-based, luminescence, single concentration. Jurkat NF-kB luciferase, 16 h. inhibition, % at 4 µM. 2,700 compounds, 27% hits. shares compounds with Jurkat NFkB inh;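 active means inhibition reaching about 45% at 4 µM in either replicate, limit read from the data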;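 further: plate controls were PMA/ionomycin stimulated DMSO wells for no effect and unstimulated DMSO wells for full effect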
697 NFkB conf: PMA/ionomycin-induced NF-kB reporter inhibitors, 697 retest, confirmation, B-cell NF-kB inhibitor project, cell-based, luminescence, single concentration. shares compounds with 697 NFkB inh. 697 B-cell NF-kB luciferase, 16 h. inhibition, % at 4 µM. 2,000 compounds, 35% hits; in the data active means inhibition mostly above about 28%, no sharp cut-off; inactive means mostly below about 22%
Active calls of the source: *.

Results for Cc1oc(-c2ccc(-c3ccccc3)cc2)nc1CN(C)C1CCOC1 (centres undefined) ?
CHOP UPR activ: 9; Jurkat NFkB inh: -51; UPR XBP1 act: 3; CHOP inh: -53; 697 NFkB inh: -311; 697 NFkB conf: -339

How did Cc1ccc2c(c1)COc1c3ccc(C(=O)NCCO)cc3nn1-2 do in these assays?
CHOP UPR activ: 2; Jurkat NFkB inh: -74; UPR XBP1 act: -1; CHOP inh: -28; 697 NFkB inh: -252; 697 NFkB conf: -320

Results for CC(C)C[C@H](NC(=O)N1CC(=O)Nc2ccccc21)C(=O)N[C@@H](Cc1ccccc1)C(=O)O ?
CHOP UPR activ: -2; Jurkat NFkB inh: 9; UPR XBP1 act: -1; 697 NFkB inh: 13

Results for Cc1ccc(C)c(NC(=O)c2ccc3ccccc3n2)c1 ?
CHOP UPR activ: 5; Jurkat NFkB inh: -177; UPR XBP1 act: -3; CHOP inh: 80*; 697 NFkB inh: -283; Jurkat NFkB conf: -98; 697 NFkB conf: -189

Results for C=C(C)COc1ccc(-c2ncncc2-c2ccc(Br)cc2)c(O)c1 ?
CHOP UPR activ: 2; Jurkat NFkB inh: 8; UPR XBP1 act: 2; 697 NFkB inh: -3

How did COc1cc(CC(=O)NCc2ccc3c(c2)OCO3)cc(OC)c1OC do in these assays?
CHOP UPR activ: 0; Jurkat NFkB inh: 10; UPR XBP1 act: 0; CHOP inh: -1; 697 NFkB inh: 0

Results for CC(=O)Nc1cccc(NC(=O)CSc2nnnn2-c2ccc3c(c2)OCO3)c1 ?
CHOP inh: 66

What do the screens show for `CC(=Nc1ccc(C)cc1)c1sc2ccccc2c1O`?
CHOP UPR activ: 1; Jurkat NFkB inh: -152; UPR XBP1 act: -3; CHOP inh: -13; 697 NFkB inh: -387; Jurkat NFkB conf: -77; 697 NFkB conf: -144

How did Cc1cc(NC(=O)CSc2nc(C3CCCCC3)nc3ccccc23)no1 do in these assays?
CHOP UPR activ: -3; Jurkat NFkB inh: -4; UPR XBP1 act: -2; CHOP inh: 35; 697 NFkB inh: 4

Results for Cc1cc(N/N=C\c2ccccc2)nc(-c2ccccc2O)n1 ?
CHOP UPR activ: 3; Jurkat NFkB inh: -25; UPR XBP1 act: 0; CHOP inh: 58; 697 NFkB inh: 1

Results for COc1ccc(C(=O)Nc2nc3ccccc3s2)cc1 ?
CHOP UPR activ: -2; Jurkat NFkB inh: -140; UPR XBP1 act: -6; 697 NFkB inh: -373; 697 NFkB conf: -419

How did O=C1c2ccccc2NC(c2ccc(-c3ccccc3F)o2)N1O (centres undefined) do in these assays?
CHOP UPR activ: 7; Jurkat NFkB inh: -72; UPR XBP1 act: 0; 697 NFkB inh: -60

Results for CCOc1ccc(NC(=O)Nc2cccc(C(=O)O)c2)cc1 ?
CHOP UPR activ: -9; Jurkat NFkB inh: 82*; UPR XBP1 act: -8; CHOP inh: 93*; 697 NFkB inh: 81*; Jurkat NFkB conf: 80*; 697 NFkB conf: 77*

What do the screens show for `Cc1ccc(NS(=O)(=O)c2cccc(C(=O)NCC3CCCO3)c2)cc1` (centres undefined)?
CHOP UPR activ: 1; Jurkat NFkB inh: 14; UPR XBP1 act: -3; 697 NFkB inh: 8

How did CCC(C)(C)c1ccc(OCCCC[n+]2ccc(C)cc2)c(C(C)(C)CC)c1 do in these assays?
CHOP UPR activ: 0; Jurkat NFkB inh: 54*; UPR XBP1 act: 19; CHOP inh: 76*; 697 NFkB inh: 81*; Jurkat NFkB conf: 55*; 697 NFkB conf: 44*

What do the screens show for `O=C(Nc1cccc(NC(=O)c2ccc(Cl)cc2Cl)c1)c1cccnc1`?
CHOP UPR activ: 2; Jurkat NFkB inh: -2; UPR XBP1 act: 5; 697 NFkB inh: -3

Results for O=C(NC1CCCCC1)c1ccc(S(=O)(=O)c2ccccc2)cc1 ?
CHOP UPR activ: -1; Jurkat NFkB inh: -3; UPR XBP1 act: -1; CHOP inh: -7; 697 NFkB inh: -1

Results for Cc1c(/C=N/NC(=O)c2cccs2)c2ccccc2n1Cc1ccccc1Cl ?
CHOP UPR activ: 4; Jurkat NFkB inh: -46; UPR XBP1 act: 2; CHOP inh: -17; 697 NFkB inh: inactive; 697 NFkB conf: 3

What do the screens show for `Cc1cccc(N=N/C(=C\O)C(=O)c2cccs2)c1`?
CHOP UPR activ: 4; Jurkat NFkB inh: -2; UPR XBP1 act: 0; CHOP inh: 37; 697 NFkB inh: -13

How did CCCCCCn1ccc(=N)cc1 do in these assays?
CHOP UPR activ: 1; Jurkat NFkB inh: 63*; UPR XBP1 act: 0; 697 NFkB inh: 72*; Jurkat NFkB conf: 56*; 697 NFkB conf: 73*

What do the screens show for `COc1ccc(C(=O)/C(C#N)=N/Nc2ccc([N+](=O)[O-])cc2)cc1`?
CHOP UPR activ: 2; Jurkat NFkB inh: 60*; UPR XBP1 act: 16; CHOP inh: 57; 697 NFkB inh: 53*; Jurkat NFkB conf: 59*; 697 NFkB conf: 11

What do the screens show for `COc1cc2c(c(OC)c1OC)-c1ccc(OC)c(=O)cc1[C@@H](NC(C)=O)CC2`?
CHOP UPR activ: -1; Jurkat NFkB inh: 71*; UPR XBP1 act: 9; CHOP inh: -10; 697 NFkB inh: -253; Jurkat NFkB conf: 69*; 697 NFkB conf: -172

Results for O=C(CSc1nnnn1C1CC2CCC1C2)Nc1ccnc2ccccc12 (centres undefined) ?
CHOP UPR activ: 3; Jurkat NFkB inh: 83*; UPR XBP1 act: -2; 697 NFkB inh: 95*; Jurkat NFkB conf: 71*; 697 NFkB conf: 96*

Results for CCn1c(SCC(=O)Nc2nc(-c3ccc(C)cc3)cs2)nnc1-c1ccccc1 ?
CHOP UPR activ: 0; Jurkat NFkB inh: -11; UPR XBP1 act: 0; CHOP inh: 40; 697 NFkB inh: -32
